The values that follow come from ChEMBL document CHEMBL1155706, “Vertilecanins: new phenopicolinic acid analogues from Verticillium lecanii” (2001).

Assay [1] deals with Helicoverpa zea. The assay is described as follows: Antiinsectan activity in Helicoverpa zea at 100 ppm. It is filed as functional, organism-based. The procedure, abridged:
(§1)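 Test material was mixed into the H. zea diet at the stated ppm level (100 or 1500 ppm). Activity was scored as the reduction in weight gain relative to controls.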

The next assay has as its system Bacillus subtilis. The assay is described as follows: Antibacterial activity against Bacillus subtilis ATCC 6051 at 100 ug/disk by standard disk diffusion assay. Format: functional. The method in brief: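 Standard paper-disk diffusion test with 100 μg loaded per disk against B. subtilis ATCC 6051. Read-out is the diameter of the inhibition zone in mm.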
Assay [2] relates to Helicoverpa zea. The assay is described as follows: Antiinsectan activity in Helicoverpa zea assessed as reduction in weight gain at 1500 ppm relative to control. Format: functional. On the set-up: scale not given: the % may be the effect or the level left. The method in brief:
as §1

SMILES strings stand for the structures. The source made the active and inactive calls. The calls are words filed in the database; no cut-off is given here.

As to `O=C(O)/C=C/CCCCCCC(=O)O`, in the assay with Helicoverpa zea [1], the result was inactive.

Turning to `COC(=O)c1ccc([C@H](O)c2ccccc2)cn1`, the outcome in the assay with Helicoverpa zea [1] was inactive.

Turning to `COC(=O)CNC(=O)c1ccc(C(=O)c2ccccc2)cn1`, the outcome in the assay on Helicoverpa zea [1] was inactive.

With `O=C(O)CNC(=O)c1ccc([C@H](O)c2ccccc2)cn1`, the outcome in the assay on Bacillus subtilis and with Helicoverpa zea [1] was inactive.

For the compound `O=C(O)CCCCCC/C=C/CO`, the outcome with Bacillus subtilis and with Helicoverpa zea [1] was inactive.

As for `O=C(O)c1ccc([C@H](O)c2ccccc2)cn1` [VERTILECANIN A], in the assay on Bacillus subtilis (read-out: IZ), the zone of inhibition at 100 µg/disc was determined as 8 mm. The result in the assay with Helicoverpa zea [1] was inactive. In addition, the Activity in the assay on Helicoverpa zea [2] came to 49%.

For the compound `COC(=O)CNC(=O)c1ccc([C@H](O)c2ccccc2)cn1`, the outcome in the assay on Helicoverpa zea [1] was inactive.
